Measurements pooled from the literature.
Protocols differ between the studies behind these lines.
ACHE: Acetylcholinesterase (ACHE, Homo sapiens, UniProt P22303)
FABP4: Fatty acid-binding protein, adipocyte (FABP4, Homo sapiens, UniProt P15090)
Sialidase-2: Sialidase-2 (Homo sapiens, UniProt Q9Y3R4)
DPP4: Dipeptidyl peptidase 4 (DPP4, Homo sapiens, UniProt P27487)

CC(C)(C)c1cccc(C=Nc2ccc(SCc3cc(=O)c(O)co3)cc2)c1 — IC50 (ACHE; enzyme activity, inhibitor, Ellman): 6.45 µM
O=C(O)C(F)(F)C(F)(F)C(F)(F)C(F)(F)C(F)(F)C(F)(F)C(F)(F)C(F)(F)C(F)(F)F — IC50 (FABP4; ligand displacement, fluorescence; pH 7.5): 3.54 µM
CCCCCc1cn([C@H]2[C@H]([C@H](O)[C@H](O)CO)OC(C(=O)O)=C[C@@H]2O)nn1 — IC50 (Sialidase-2; enzyme activity, inhibitor): > 500 µM
CC[C@@H](C)[C@H](NC(=O)COc1c(NC(C)=O)cc(-c2nc3ccccc3s2)cc1OC)C(=O)OC — IC50 (ACHE; enzyme activity, inhibitor, Ellman): > 256 µM
COc1cccc(C=Nc2ccc(SCc3cc(=O)c(O)co3)cc2)c1 — IC50 (ACHE; enzyme activity, inhibitor, Ellman): 19.9 µM
CCCCCC(=O)N[C@H]1[C@H]([C@H](O)[C@H](O)CO)OC(C(=O)O)=C[C@@H]1O — IC50 (Sialidase-2; enzyme activity, inhibitor): 8 µM
O=C(O)C(F)(F)C(F)(F)C(F)(F)C(F)(F)C(F)(F)C(F)(F)F — IC50 (FABP4; ligand displacement, fluorescence; pH 7.5): 11 µM
CN(C(=O)CC(C)(C)C)[C@H]1[C@H]([C@H](O)[C@H](O)CO)OC(C(=O)O)=C[C@@H]1O — IC50 (Sialidase-2; enzyme activity, inhibitor): 50 µM
O=c1cc(CSc2ccc(N=Cc3ccc(F)cc3)cc2)occ1O — IC50 (ACHE; enzyme activity, inhibitor, Ellman): 1.44 µM
COC(=O)[C@H](C)NC(=O)COc1c(NC(C)=O)cc(-c2nc3ccccc3s2)cc1OC — IC50 (ACHE; enzyme activity, inhibitor, Ellman): > 280 µM
O=C(O)C(F)(F)C(F)(F)C(F)(F)C(F)(F)C(F)(F)C(F)(F)C(F)(F)C(F)(F)C(F)(F)C(F)(F)C(F)(F)F — IC50 (Sterol carrier protein 2 (Homo sapiens, UniProt P22307); ligand displacement, fluorescence): 2.37 µM
C=CCc1ccc(O)c(-c2cc(CC=C)ccc2O)c1 — IC50 (DPP4; enzyme activity, inhibitor, fluorescence): > 100 µM
O=c1cc(-c2ccc(O)c(O)c2)oc2cc(O)cc(O)c12 — IC50 (DPP4; enzyme activity, inhibitor, fluorescence): 48 µM
O=C(O)C1=C[C@H](O)[C@@H](NCc2ccc(-c3ccccc3)cc2)[C@H]([C@H](O)[C@H](O)CO)O1 — IC50 (Sialidase-2; enzyme activity, inhibitor): 230 µM
Cc1cccc(C=Nc2ccc(SCc3cc(=O)c(O)co3)cc2)c1 — IC50 (ACHE; enzyme activity, inhibitor, Ellman): 5.66 µM
CCOC(=O)c1ccc(OC(=O)CCCCCN=C(N)N)cc1 — IC50 (Tryptase beta-2 (TPSB2, Homo sapiens, UniProt P20231); enzyme activity, inhibitor): 0.00428 µM
O=c1cc(CSc2ccc(N=Cc3ccccc3Cl)cc2)occ1O — IC50 (ACHE; enzyme activity, inhibitor, Ellman): 2.33 µM
C1CO1.C=O.CC(C)(C)CC(C)(C)c1ccc(O)cc1 — IC50 (Mitogen-activated protein kinase 3 (MAPK3, Homo sapiens, UniProt P27361); enzyme activity, inhibitor, ADP detection): 91.9 µM
CC(C)(C)NC(=O)N[C@H]1[C@H]([C@H](O)[C@H](O)CO)OC(C(=O)O)=C[C@@H]1O — IC50 (Sialidase-2; enzyme activity, inhibitor): > 500 µM
NC(=O)CC[C@H](NC(=O)[C@@H]1CCCN1C(=O)[C@H](CCC(N)=O)NC(=O)[C@@H]1CCCN1C(=O)[C@@H](N)Cc1ccc(O)cc1)C(=O)O — IC50 (DPP4; enzyme activity, inhibitor, absorbance; pH 8): 23.9 µM
COc1cc(-c2nc3ccccc3s2)cc(NC(C)=O)c1OCC(=O)N[C@H](Cc1ccccc1)C(=O)O — IC50 (ACHE; enzyme activity, inhibitor, Ellman): > 246 µM
O=c1cc(CSc2ccc(N=Cc3ccc(C(F)(F)F)cc3)cc2)occ1O — IC50 (ACHE; enzyme activity, inhibitor, Ellman): 13.3 µM
CCCCCCN[C@H]1[C@H]([C@H](O)[C@H](O)CO)OC(C(=O)O)=C[C@@H]1O — IC50 (Sialidase-2; enzyme activity, inhibitor): 16 µM
CC(=O)c1c(C)c2cnc(Nc3ccc(C4CCN(CCS(C)(=O)=O)CC4)cn3)nc2n(C2CCCC2)c1=O — IC50 (Cytochrome P450 2C9 (CYP2C9, Homo sapiens, UniProt P11712); enzyme activity, inhibitor; human, liver microsomes): > 10 µM
NS(=O)(=O)C(F)(F)C(F)(F)C(F)(F)C(F)(F)C(F)(F)C(F)(F)C(F)(F)C(F)(F)F — IC50 (FABP4; ligand displacement, fluorescence; pH 7.5): 17 µM
O=c1cc(CSc2ccc(N=Cc3ccccc3C(F)(F)F)cc2)occ1O — IC50 (ACHE; enzyme activity, inhibitor, Ellman): 8.05 µM
O=C(O)C1=C[C@H](O)[C@@H](n2cc(-c3ccc(-c4ccccc4)cc3)nn2)[C@H]([C@H](O)[C@H](O)CO)O1 — IC50 (Sialidase-2; enzyme activity, inhibitor): 270 µM
CC(C)(C)c1ccc(C=Nc2ccc(SCc3cc(=O)c(O)co3)cc2)cc1 — IC50 (ACHE; enzyme activity, inhibitor, Ellman): 17.4 µM
CC(=O)N(C)[C@H]1[C@H]([C@H](O)[C@H](O)CO)OC(C(=O)O)=C[C@@H]1O — IC50 (Sialidase-2; enzyme activity, inhibitor): > 500 µM
O=C(O)C(F)(F)C(F)(F)C(F)(F)C(F)(F)C(F)(F)C(F)(F)C(F)(F)C(F)(F)C(F)(F)C(F)(F)F — IC50 (FABP4; ligand displacement, fluorescence; pH 7.5): 2.92 µM
